From ChEMBL document CHEMBL1134305, “Synthesis and structure-activity relationships of N-(1-benzylpiperidin-4-yl)arylacetamide analogues as potent sigma1 receptor ligands” (J Med Chem, 2001)

Target: Sigma 2 receptor
Assay: Binding affinity for sigma 2 opioid receptor, measured on rat liver membranes using [3H]- DTG as radioligand in the presence of (+)-pentazocine
Set-up: species or system Membrane
How it was run: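 Rat liver P2 membranes (male Sprague-Dawley, 300-350 g; 35 µg protein) incubated with 3 nM [3H]DTG plus 100 nM (+)-pentazocine masking σ1 sites, in 50 mM Tris-HCl pH 8.0, 120 min, 25 °C. Test compounds at 0.005-1000 nM (eight concentrations). Nonspecific binding defined with 5 µM DTG. Filtration, scintillation counting. IC50 by nonlinear regression, generally in triplicate. Ki from at least three experiments.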

Ki [µM] | SMILES
0.3 | O=C(Cc1ccccc1)NC1CCN(Cc2ccc(C(F)(F)F)cc2)CC1
> 1 | O=C(Cc1ccccn1)NC1CCN(Cc2ccccc2)CC1
0.031 | O=C(Cc1cccc(F)c1)NC1CCN(Cc2ccc(F)cc2)CC1
0.513 | O=C(Cc1ccccc1)NC1CCN(Cc2cccc(C(F)(F)F)c2)CC1
0.683 | O=C(Cc1ccccc1)NC1CCN(Cc2ccccc2F)CC1
0.319 | O=C(Cc1ccccc1)NC1CCN(Cc2ccc([N+](=O)[O-])cc2)CC1
0.189 | O=C(Cc1ccccc1)NC1CCN(Cc2ccc3ccccc3c2)CC1
0.393 | O=C(Cc1cccs1)NC1CCN(Cc2ccccc2)CC1
0.0613 | O=C(Cc1ccc(I)cc1)NC1CCN(Cc2ccccc2)CC1
0.232 | O=C(Cc1ccccc1)NC1CCN(Cc2ccc(F)c(F)c2)CC1
0.233 | O=C(Cc1ccccc1F)NC1CCN(Cc2ccc(I)cc2)CC1
0.416 | COc1ccc2c(c1)C(CC(=O)NC1CCN(Cc3ccccc3)CC1)CC2=O (stereo not given)
0.181 | O=C(Cc1ccccc1F)NC1CCN(Cc2cccc(I)c2)CC1
0.257 | O=C(Cc1cccc(Cl)c1)NC1CCN(Cc2ccc(I)cc2)CC1
0.423 | O=C(Cc1ccccc1)NC1CCN(Cc2ccc(Cl)c(Cl)c2)CC1
0.694 | O=C(Cc1ccccc1)NC1CCN(Cc2ccc(I)cc2)CC1
0.112 | O=C(Cc1ccc2ccccc2c1)NC1CCN(Cc2ccccc2)CC1
> 1 | O=C(Cc1cccnc1)NC1CCN(Cc2ccccc2)CC1

Further lines, the compound ahead of its results:

SMILES | Ki [µM]
O=C(Cc1ccncc1)NC1CCN(Cc2ccccc2)CC1 | > 1
O=C(Cc1ccccc1)NC1CCN(Cc2cccc(I)c2)CC1 | 0.191
O=C(Cc1cccc(Br)c1)NC1CCN(Cc2ccc(F)cc2)CC1 | 0.00606
O=C(CSc1ncccn1)NC1CCN(Cc2ccccc2)CC1 | > 1
O=C(Cc1c[nH]c2ccccc12)NC1CCN(Cc2ccccc2)CC1 | > 1
O=C(Cc1ccccc1)NC1CCN(CCc2ccccc2)CC1 | 0.107
O=C(Cc1cccc(Cl)c1)NC1CCN(Cc2ccc(F)cc2)CC1 | 0.00938
O=C(Cc1ccccc1)NC1CCN(Cc2ccc3c(c2)OCO3)CC1 | 0.171
O=C(Cc1cccc(F)c1)NC1CCN(Cc2ccc(I)cc2)CC1 | 0.168
OC(CCCN1CCC(O)(c2ccc(Cl)cc2)CC1)c1ccc(F)cc1 (stereo not given) [HYDROXYHALOPERIDOL] | 0.0286
O=C(Cc1cccc(F)c1)NC1CCN(Cc2cccc(I)c2)CC1 | 0.0503
O=C(Cc1ccccc1)NC1CCN(Cc2cccc(F)c2)CC1 | > 1
O=C(Cc1cccc2ccccc12)NC1CCN(Cc2ccccc2)CC1 | 0.0394
O=C(Cc1ccsc1)NC1CCN(Cc2ccccc2)CC1 | 0.337
O=C(Cc1ccccc1)NC1CCN(Cc2ccccc2I)CC1 | 0.631
O=C(Cc1c[nH]c2ccc(Br)cc12)NC1CCN(Cc2ccccc2)CC1 | 0.678
O=C(Cc1cccc(Cl)c1)NC1CCN(Cc2cccc(I)c2)CC1 | 0.0303
COc1ccc2[nH]cc(CC(=O)NC3CCN(Cc4ccccc4)CC3)c2c1 | > 1
O=C(Cc1cccc(Br)c1)NC1CCN(Cc2ccc(I)cc2)CC1 | 0.0903
O=C(Cc1ccccc1)NC1CCN(Cc2ccccc2)CC1 | 0.24
O=C(Cc1cccc(Br)c1)NC1CCN(Cc2cccc(I)c2)CC1 | 0.0593
O=C(Cc1ccccc1)NC1CCN(Cc2ccc(F)cc2)CC1 | 0.0829
O=C(Cc1cc(=O)oc2cc(O)ccc12)NC1CCN(Cc2ccccc2)CC1 | > 1
O=C(Cc1ccccc1)NC1CCN(Cc2ccccc2C(F)(F)F)CC1 | > 1
O=C(Cc1c[nH]cn1)NC1CCN(Cc2ccccc2)CC1 | > 1
O=C(Cc1ccccc1F)NC1CCN(Cc2ccc(F)cc2)CC1 | 0.14
O=C(Nc1cccc2ccccc12)NC1CCN(Cc2ccccc2)CC1 | 0.025
